According to ChEMBL document CHEMBL1132963, “Structure-based design of potent, amidine-derived inhibitors of factor Xa: evaluation of selectivity, anticoagulant activity, and antithrombotic activity” (2000):
Each block holds one compound with its values, some of them ahead of it.

Key:
[1] = target: Coagulation factor X (Homo sapiens) (UniProt P00742); assay: Apparent association constant against human Coagulation factor X.
How it was run: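 Human fXa at 3.2 nM final in Tris/NaCl buffer pH 7.4 with HSA; inhibitor added from MeOH in triplicate at four to eight concentrations, then chromogenic substrate (0.3 mM stock) to start hydrolysis, read at 405 nm. Free and bound enzyme taken from on-plate standard curves; apparent Kass = [Eb]/[Ef][Io − Ib] from concentrations giving 20–80% inhibition. At least 3 separate experiments averaged.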

[2] = target: Vitamin K-dependent protein C (Homo sapiens) (UniProt P04070); assay: Tested for inhibition of activated protein C
How it was run: (§1)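 Apparent association constant from inhibition of chromogenic substrate hydrolysis read at 405 nm, using a single substrate concentration suited to each protease. Inhibitor dilutions done in triplicate at four to eight concentrations; Kass computed from free and bound enzyme at 20–80% inhibition. Mean of at least 3 separate experiments.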

[3] = target: Prothrombin (Homo sapiens) (UniProt P00734); assay: Tested for inhibition of thrombin.; how it was run: as §1
[4] = target: Tissue-type plasminogen activator (Homo sapiens) (UniProt P00750); assay: Tested for inhibition of Tissue type plasminogen activator; how it was run: as §1
[5] = Compound required to double the time to clot formation in reconstituted human plasma, using activated partial thromboplastin time (APTT); assay type: functional
How it was run: (§2)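 Reconstituted human plasma; clotting by activated partial thromboplastin time or prothrombin time. Value is the inhibitor concentration that doubles clotting time.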

[6] = organism: Homo sapiens; assay: Compound required to double the time to clot formation in reconstituted human plasma, using the prothromboplastin time (PT); assay type: functional; how it was run: as §2
[7] = target: T1, Trypsin II (Bos taurus) (UniProt Q29463); assay: Tested for inhibition of trypsin; how it was run: as §1
T1 sequence (whole entry): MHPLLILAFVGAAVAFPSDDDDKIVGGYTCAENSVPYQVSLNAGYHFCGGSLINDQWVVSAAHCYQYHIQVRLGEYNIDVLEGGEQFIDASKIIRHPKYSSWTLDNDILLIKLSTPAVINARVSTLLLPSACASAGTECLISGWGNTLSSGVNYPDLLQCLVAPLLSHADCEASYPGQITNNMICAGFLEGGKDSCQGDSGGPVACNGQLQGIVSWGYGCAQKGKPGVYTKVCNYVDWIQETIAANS

[8] = Selectivity as the ratio of Kass value towards fXa to that of UK.
How it was run: (§3)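 Ratio of fXa Kass to Kass for the second protease. Each Kass is an apparent association constant from chromogenic substrate hydrolysis kinetics at 405 nm, run at one substrate concentration per protease, in triplicate at four to eight inhibitor concentrations. Each value is the mean of at least 3 separate experiments.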

[9] = target: Coagulation factor X (Homo sapiens) (UniProt P00742); assay: Selectivity as the ratio of Kass value towards fXa to that of aPC.; how it was run: as §3
[10] = Selectivity as the ratio of Kass value towards fXa to that of tissue plasminogen activator.; how it was run: as §3
[11] = target: Thrombin and coagulation factor X (Homo sapiens) (UniProt P00734+P00742); assay: Selectivity as the ratio of Kass value towards fXa to that of thrombin.; assay type: protein assay; how it was run: as §3
[12] = Selectivity as the ratio of Kass value towards fXa to that of trypsin.; how it was run: as §3
[13] = target: Plasminogen (Homo sapiens) (UniProt P00747); assay: Tested for inhibition of plasmin
[14] = tested on: Plasminogen and coagulation factor X (Homo sapiens); assay: Selectivity as the ratio of Kass value towards fXa to that of plasmin.
[15] = target: Urokinase-type plasminogen activator (Homo sapiens) (UniProt P00749); assay: Tested for inhibition of Urokinase-type plasminogen activator; how it was run: as §1

Sequence of Thrombin and coagulation factor X (Homo sapiens) (P00742 whole entry, looked up, other chains not shown): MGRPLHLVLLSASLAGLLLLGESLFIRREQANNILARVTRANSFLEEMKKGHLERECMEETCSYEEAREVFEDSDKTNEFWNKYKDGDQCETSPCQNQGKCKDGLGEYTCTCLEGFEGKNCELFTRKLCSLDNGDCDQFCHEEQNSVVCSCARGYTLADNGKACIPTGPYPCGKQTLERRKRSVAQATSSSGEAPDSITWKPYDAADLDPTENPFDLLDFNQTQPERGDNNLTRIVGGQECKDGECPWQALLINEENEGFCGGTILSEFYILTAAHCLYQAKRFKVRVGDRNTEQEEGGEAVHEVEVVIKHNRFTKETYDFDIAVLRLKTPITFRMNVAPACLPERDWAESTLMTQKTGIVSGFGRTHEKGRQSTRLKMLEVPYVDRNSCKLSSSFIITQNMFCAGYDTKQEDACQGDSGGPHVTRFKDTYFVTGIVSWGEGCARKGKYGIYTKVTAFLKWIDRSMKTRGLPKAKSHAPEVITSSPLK
Sequence of Tissue-type plasminogen activator (Homo sapiens) (P00750 36-562 limits assumed): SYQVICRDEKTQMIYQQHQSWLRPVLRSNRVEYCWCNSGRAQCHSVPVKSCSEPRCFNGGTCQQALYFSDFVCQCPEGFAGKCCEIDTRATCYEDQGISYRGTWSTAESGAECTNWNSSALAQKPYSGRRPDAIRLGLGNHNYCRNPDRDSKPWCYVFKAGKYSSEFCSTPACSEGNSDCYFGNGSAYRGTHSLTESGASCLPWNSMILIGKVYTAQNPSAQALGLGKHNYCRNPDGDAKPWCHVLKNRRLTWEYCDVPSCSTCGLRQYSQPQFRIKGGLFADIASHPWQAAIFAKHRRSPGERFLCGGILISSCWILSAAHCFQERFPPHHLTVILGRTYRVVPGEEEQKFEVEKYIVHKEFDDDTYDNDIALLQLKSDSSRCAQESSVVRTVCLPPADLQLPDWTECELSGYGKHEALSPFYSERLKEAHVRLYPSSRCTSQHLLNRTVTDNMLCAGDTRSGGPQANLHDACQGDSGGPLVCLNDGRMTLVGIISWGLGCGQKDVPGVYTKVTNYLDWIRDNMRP
Sequence of Vitamin K-dependent protein C (Homo sapiens) (P04070 43-197 limits assumed): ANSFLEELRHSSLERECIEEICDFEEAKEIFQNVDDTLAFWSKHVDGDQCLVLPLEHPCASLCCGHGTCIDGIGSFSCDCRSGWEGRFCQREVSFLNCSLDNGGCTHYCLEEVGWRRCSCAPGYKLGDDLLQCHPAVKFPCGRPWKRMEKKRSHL
Sequence of Vitamin K-dependent protein C (Homo sapiens) (P04070 212-461 limits assumed): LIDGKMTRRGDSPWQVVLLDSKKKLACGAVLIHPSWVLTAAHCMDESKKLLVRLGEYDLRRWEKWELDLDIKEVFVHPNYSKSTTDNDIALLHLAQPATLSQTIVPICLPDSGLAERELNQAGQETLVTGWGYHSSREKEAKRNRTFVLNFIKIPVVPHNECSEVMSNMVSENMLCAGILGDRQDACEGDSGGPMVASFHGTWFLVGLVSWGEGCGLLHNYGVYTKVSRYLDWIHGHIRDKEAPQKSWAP
Sequence of Plasminogen (Homo sapiens) (P00747 whole entry, looked up): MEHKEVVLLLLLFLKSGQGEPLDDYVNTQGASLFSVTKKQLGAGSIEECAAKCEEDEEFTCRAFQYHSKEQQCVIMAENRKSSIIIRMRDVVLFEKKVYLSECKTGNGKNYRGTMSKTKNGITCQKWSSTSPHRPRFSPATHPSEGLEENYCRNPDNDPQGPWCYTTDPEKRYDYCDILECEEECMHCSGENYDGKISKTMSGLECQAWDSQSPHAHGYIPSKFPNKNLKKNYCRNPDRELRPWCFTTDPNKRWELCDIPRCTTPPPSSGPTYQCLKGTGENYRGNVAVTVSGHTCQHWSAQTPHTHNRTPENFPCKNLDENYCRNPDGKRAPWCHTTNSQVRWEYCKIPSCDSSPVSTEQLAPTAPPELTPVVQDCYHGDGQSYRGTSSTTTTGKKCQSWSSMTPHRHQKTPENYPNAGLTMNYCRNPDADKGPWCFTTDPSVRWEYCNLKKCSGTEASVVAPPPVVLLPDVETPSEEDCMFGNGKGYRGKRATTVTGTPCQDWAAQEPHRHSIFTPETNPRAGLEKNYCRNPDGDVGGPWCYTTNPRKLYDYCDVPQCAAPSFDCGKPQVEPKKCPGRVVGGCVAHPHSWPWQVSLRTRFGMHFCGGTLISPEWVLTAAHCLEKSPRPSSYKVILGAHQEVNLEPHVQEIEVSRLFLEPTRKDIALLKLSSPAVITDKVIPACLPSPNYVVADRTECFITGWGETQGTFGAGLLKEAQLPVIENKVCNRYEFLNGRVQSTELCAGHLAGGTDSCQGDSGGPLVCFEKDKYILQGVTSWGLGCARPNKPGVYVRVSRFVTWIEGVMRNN
Sequence of Coagulation factor X (Homo sapiens) (P00742 41-179 limits assumed): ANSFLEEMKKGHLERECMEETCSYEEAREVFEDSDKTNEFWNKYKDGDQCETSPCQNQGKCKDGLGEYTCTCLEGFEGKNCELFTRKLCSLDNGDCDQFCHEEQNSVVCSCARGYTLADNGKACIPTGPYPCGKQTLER
Sequence of Coagulation factor X (Homo sapiens) (P00742 235-488 limits assumed): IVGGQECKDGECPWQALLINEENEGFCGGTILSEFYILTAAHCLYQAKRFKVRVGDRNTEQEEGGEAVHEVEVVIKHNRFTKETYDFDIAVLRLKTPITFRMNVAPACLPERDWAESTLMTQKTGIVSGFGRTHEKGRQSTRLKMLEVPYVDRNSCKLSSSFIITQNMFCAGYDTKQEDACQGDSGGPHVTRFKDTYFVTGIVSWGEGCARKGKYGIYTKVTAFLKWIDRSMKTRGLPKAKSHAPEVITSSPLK

SMILES: COc1ccc(NC(=O)c2ccccc2NC(=O)c2cccc(C(=N)N)c2)cc1
K ass [1]: 1.7e+06 l M-1

SMILES: CC(C)(C)c1ccc(C(=O)Nc2cc(C(=O)O)ccc2NC(=O)c2cccc(C(=N)N)c2)cc1
K ass [2]: 13000 l M-1
K ass [3]: 650000 l M-1
K ass [4]: 4000 l M-1
K ass [15]: 1000 l M-1
Activity [5]: 0.72 µM
Activity [6]: 0.83 µM
K ass [7]: 1.2e+07 l M-1
Ratio [8]: 470000
Ratio [9]: 36000
Ratio [10]: 120000
Ratio [11]: 720
Ratio [12]: 390
K ass [13]: 73000 l M-1
Ratio [14]: 6400

SMILES: CC(C)c1ccc(C(=O)Nc2cc(OCC(=O)O)ccc2NC(=O)c2cccc(C(=N)N)c2)cc1
K ass [2]: 14000 l M-1
K ass [1]: 3.4e+08 l M-1
K ass [3]: 800000 l M-1
K ass [4]: 7000 l M-1
K ass [15]: 1000 l M-1
K ass [7]: 2.5e+06 l M-1
Ratio [8]: 340000
Ratio [9]: 24000
Ratio [10]: 49000
Ratio [11]: 430
Ratio [12]: 140
K ass [13]: 39000 l M-1
Ratio [14]: 8700

SMILES: CCOc1ccc(C(=O)Nc2ccccc2NC(=O)c2cccc(C(=N)N)c2)cc1
K ass [1]: 2.9e+07 l M-1

SMILES: CC(C)(C)c1ccc(C(=O)Nc2ccc(C(=O)O)cc2NC(=O)c2cccc(C(=N)N)c2)cc1
K ass [1]: 5.4e+07 l M-1

SMILES: COc1ccc(C(=O)Nc2ccccc2NC(=O)c2cccc(C(=N)N)c2)cc1
K ass [2]: 15000 l M-1
K ass [1]: 1.4e+07 l M-1
K ass [3]: 270000 l M-1
K ass [4]: 20000 l M-1
K ass [15]: 1000 l M-1
Activity [5]: 2 µM
Activity [6]: 1.5 µM
K ass [7]: 600000 l M-1
Ratio [8]: 15000
Ratio [9]: 1000
Ratio [10]: 750
Ratio [11]: 56
Ratio [12]: 25
K ass [13]: 20000 l M-1
Ratio [14]: 750

SMILES: COc1ccc(C(=O)Nc2ccccc2NC(=O)c2ccc(C(=N)N)cc2)cc1
K ass [1]: 5.7e+06 l M-1

SMILES: CC(C)c1ccc(C(=O)Nc2cc(O)ccc2NC(=O)c2cccc(C(=N)N)c2)cc1
K ass [1]: 2.3e+08 l M-1

SMILES: COc1ccc(C(=O)Nc2ccc(C(=N)N)cc2NC(=O)c2ccc(OC)cc2)cc1
K ass [1]: 270000 l M-1

SMILES: CC(C)c1ccc(C(=O)Nc2ccccc2NC(=O)c2cccc(C(=N)N)c2)cc1
K ass [1]: 1.8e+08 l M-1

SMILES: CCOC(=O)COc1ccc(NC(=O)c2cccc(C(=N)N)c2)c(NC(=O)c2ccc(C(C)C)cc2)c1
K ass [1]: 1.6e+08 l M-1

Second part, led by results:

K ass [1]: 1.2e+07 l M-1
SMILES: CC(C)(C)c1ccc(C(=O)Nc2ccsc2C(=O)Nc2cccc(C(=N)N)c2)cc1

K ass [2]: 2000 l M-1
K ass [1]: 2.5e+08 l M-1
K ass [3]: 3e+06 l M-1
K ass [4]: 11000 l M-1
K ass [7]: 340000 l M-1
Ratio [8]: > 250000
Ratio [9]: 13000
Ratio [10]: 23000
Ratio [11]: 83
Ratio [12]: 740
K ass [13]: 6000 l M-1
Ratio [14]: 42000
SMILES: CC(C)(C)c1ccc(C(=O)Nc2ccccc2NC(=O)c2cccc(C(=N)N)c2)cc1
Activity [5]: 0.67 µM
Activity [6]: 0.96 µM

K ass [1]: 1.2e+07 l M-1
SMILES: CC(C)(C)c1ccc(C(=O)Nc2ccccc2NC(=O)C2CCCN(C(=N)N)C2)cc1 (stereo not drawn)

K ass [1]: 1e+06 l M-1
SMILES: COc1ccc(C(=O)Nc2ccccc2NC(=O)C2CCCN(C(=N)N)C2)cc1 (stereo not drawn)

K ass [1]: 3.5e+06 l M-1
SMILES: CC(C)(C)c1ccc(C(=O)Nc2ccccc2C(=O)Nc2cccc(C(=N)N)c2)cc1
